In paper PMC6925336 (European journal of pharmaceutical sciences : official …, 2019):
Values joined by “and” are separate entries in the source; they are usually repeats but may differ in a detail not shown here. Equal values may be shown once.

Tests used:
[1] = Plasma protein binding by equilibrium dialysis; format: in vitro ADME, mouse
Outline: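 Equilibrium dialysis. CD-1 mouse plasma (sodium heparin) was spiked at final 2–2000 ng/ml (eight levels), in triplicate, against blank Ringer's solution. Rotated at 37°C for 24 h, then both sides sampled. Fraction unbound = buffer-side concentration / plasma-side total concentration.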

[2] = Plasma pharmacokinetic study, 10 mg/kg SQ, population model; format: in vivo, CD-1 nude mice bearing G3MB; settings: for AUC: Model-derived AUCplasma, total plasma
Outline: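 Nine female CD-1 nude mice carrying orthotopic mouse G3MB cells (enrolled at ~1×10^7 photons/sec) got 10 mg/kg SQ in 20% w/v Captisol. Population design: 2–3 samples per mouse up to 24 h, […]. Plasma assayed by LC-MS/MS. Fit with a two-compartment model with first-order absorption and linear elimination (apparent parameters); FOCE with interaction; log-normal inter-individual variability.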

[3] = Cerebral microdialysis, tumor ECF, mice bearing G3MB; format: in vivo, CD-1 nude mice bearing G3MB
Outline: (§1)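 Female CD-1 nude mice, non-tumor-bearing (N=7) or with cortical G3MB implants enrolled at ~1×10^7 photons/sec (N=8). Stereotactic cortical guide cannula; 1 mm probe (38 kDa MWCO) perfused with Ringer's at 0.5 µl/min, 1 h equilibration. Single 10 mg/kg SQ dose. Hourly dialysate to 24 h; plasma at 0.25, 6.5 and 24 h. LC-MS/MS. Unbound ECF = dialysate/probe recovery. Population PK model gave per-mouse AUCs and ECF rate constants.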

[4] = Cerebral microdialysis, brain ECF, non-tumor bearing; format: in vivo, CD-1 nude mice (non-tumor bearing); settings: 10 mg/kg SQ
Outline: as §1

[5] = Plasma pharmacokinetic study, 20 mg/kg IV, PK/PD model; format: in vivo, CD-1 nude mice bearing G3MB; settings: plasma model re-estimated with 20 mg/kg IV data
Outline: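 Nine female CD-1 nude mice with orthotopic G3MB (~1×10^7 photons/sec) got 20 mg/kg prexasertib mesylate IV in 20% w/v Captisol. Sparse sampling: 2–3 plasma samples per mouse to 24 h, LC-MS/MS.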

pCHK1 S345 = assay: Pharmacodynamic study, immunohistochemistry of G3MB tumor tissue: pCHK1 S345; format: in vivo, mice bearing G3MB
Outline: (§2)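 G3MB-bearing mice (N=21), enrolled at ~1×10^7 photons/sec, were randomized to vehicle or one 20 mg/kg IV bolus. Brains were harvested pre-dose and at 1, 2, 6 and 24 h post-dose and fixed in paraformaldehyde. Immunohistochemistry was done for pCHK1 S345, γ-H2AX and cleaved caspase-3. Scanned slides were quantified as percent positive-staining cells.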

γ-H2AX = assay: Pharmacodynamic study, immunohistochemistry of G3MB tumor tissue: γ-H2AX; format: in vivo, mice bearing G3MB
Outline: as §2

cleaved caspase-3 = format: in vivo, mice bearing G3MB; settings: 20 mg/kg IV single dose, at 24 hours post-dose; not statistically significant
Outline: as §2

[6] = adult patients, recommended phase II dosage of 105 mg/m^2; ref Hong et al., 2016; cited from earlier work
[7] = 10 mg/kg SQ, apparent parameter
[8] = 10 mg/kg SQ, ECF model, G3MB mice
[9] = PK/PD model, fixed based upon a sensitivity analysis

Binding to the dialysis membrane of the Equilibrium Dialyzer plate [1]: negligibly bound
fraction unbound at 24 h ([1]; CD-1, mouse, plasma): 0.11
CL, plasma (central) clearance, estimate (RSE%) [2, 7]: 5.64 (4.3%) l/h/kg
Q, tissue (peripheral) clearance, estimate (RSE%) [2, 7]: 0.58 (13%) l/h/kg
Vc, plasma (central) volume, estimate (RSE%) [2, 7]: 1.81 (18%) l/kg
Vp, tissue (peripheral) volume, estimate (RSE%) [2, 7]: 3.42 (8.0%) l/kg
ka, absorption rate constant, estimate (RSE%) ([2]; 10 mg/kg SQ, plasma population model): 1.07 (12%) h^−1
half-life ([2]; female, CD-1 nude, mouse, plasma, subcutaneous, 10 mg/kg): 270 min
AUC ([2]; female, CD-1 nude, mouse, plasma, subcutaneous, 10 mg/kg, 0−∞ (mean ± SD), 10 mg/kg SQ): 1820 ± 462 ng·h/mL
AUC ([2]; female, CD-1 nude, mouse, plasma, subcutaneous, 10 mg/kg, 0−∞, range, 10 mg/kg SQ): 1460 to 2880 ng·h/mL
kb45, peripheral rate constant, estimate (RSE%) [3, 8]: 0.39 (24%) h^−1
kb54, peripheral rate constant, estimate (RSE%) [3, 8]: 0.05 (41%) h^−1
Time of maximum tumor ECF concentrations post-dose ([3]; 10 mg/kg SQ, mice bearing G3MB): 1 h
Unbound AUCECF (mean ± SD) ([3]; 10 mg/kg SQ, tumor ECF, tumor-bearing mice, at 24 hours post-dose): 47.3 ± 17 ng·h/mL
Kp uu ([3]; CD-1 nude, mouse, tumor ECF (microdialysate) / unbound plasma, subcutaneous, 10 mg/kg): 0.17 ± 0.08
θNTB on CLef, proportional shift for NTB mice, estimate (RSE%) ([4]; ECF model): 2.20 (38%)
θNTB on CLin, proportional shift for NTB mice, estimate (RSE%) ([4]; ECF model): 0.93 (45%)
θNTB on kb45, proportional shift for NTB mice, estimate (RSE%) ([4]; ECF model): 5.90 (77%)
θNTB on kb54, proportional shift for NTB mice, estimate (RSE%) ([4]; ECF model): 17.9 (32%)
Time of maximum brain ECF concentrations post-dose ([4]; NTB mice): 1 h
AUCplasma of unbound prexasertib (mean ± SD) ([4]; NTB mice, at 24 hours post-dose, from total exposure and FU): 271 ± 23 ng·h/mL
Unbound AUCECF (mean ± SD) ([4]; brain ECF, NTB mice, at 24 hours post-dose): 24.8 ± 11.8 ng·h/mL and 24.8 ng·h/mL
CL, plasma clearance, estimate (RSE%) [5]: 6.03 (8.0%) l/h/kg
Q, tissue (peripheral) clearance, estimate (RSE%) [5]: 0.807 (10%) l/h/kg
Vc, plasma volume, estimate (RSE%) [5]: 2.67 (13%) l/kg
Vp, tissue (peripheral) volume, estimate (RSE%) [5]: 3.79 (6.0%) l/kg
ka, absorption rate constant, estimate (RSE%) [5]: 1.16 (10%) h^−1
EC50 at 20 mg/kg (pCHK1 S345; Mus musculus, iv, read-out: pCHK1 S345 EC50, prexasertib ECF concentration for 50% stimulation of maximum function of kin, estimate (RSE%), PK/PD model, 20 mg/kg IV, tumor ECF, preliminary): 0.0102 µg/mL
pCHK1 S345 EC50, prexasertib ECF concentration for 50% stimulation of maximum function of kin, estimate (RSE%) (pCHK1 S345; PK/PD model, 20 mg/kg IV, tumor ECF, preliminary, 20 mg/kg): 10.15 (26.5%) ng/ml
Compound: COc1cccc(OCCCN)c1-c1cc(Nc2cnc(C#N)cn2)n[nH]1 [prexasertib, 5-(5-[2-(3-Aminopropoxy)-6-methoxyphenyl]-1H-pyrazol-3-yl}amino)pyrazine-2-carbonitrile methanesulfonate hydrate]
Time of peak induction of pCHK1 S345 after the dose (pCHK1 S345; 20 mg/kg IV single dose): 2 hours
Time pCHK1 S345 stayed above baseline after the dose (pCHK1 S345; 20 mg/kg IV single dose): at least 6 hours
Peak in pCHK1 S345 nuclear staining (pCHK1 S345; 20 mg/kg IV single dose, at 2 hours): 2.2 fold
pCHK1 S345 Emax, maximum extent of stimulation (pCHK1 S345; [9]): 2.0 (-)
Time of peak induction of γ-H2AX after the dose (γ-H2AX; 20 mg/kg IV single dose): 2 h
Time γ-H2AX was elevated above baseline (γ-H2AX; 20 mg/kg IV single dose): at least 6 hours
pH2Ax Emax, maximum extent of stimulation (γ-H2AX; [9]): 5.0 (-)
Increase of cleaved caspase-3 (cleaved caspase-3): 1.4 fold
Plasma exposure AUCplasma, 0−∞ (mean ±SD) [6]: 2410 ± 1229 ng·h/mL
